Measured values published in ChEMBL document CHEMBL1126849, “Synthesis of A-ring fluorinated derivatives of (17 alpha,20E/Z)-[125I]iodovinylestradiols: effect on receptor binding and receptor-mediated target tissue uptake” (J Med Chem, 1993).

How the values were obtained:
Rattus norvegicus [1] = assay: Biodistribution in liver of immature female rat after 1 hr administration of 3 micro Ci (111 kBq) in the presence of (+E2); format: ADME, organism-based; details: in vivo
How it was run: (§1)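 Immature female Long Evans rats (21–24 days, 45–70 g), unanesthetized in retention cages, given 3 µCi (111 kBq) 125I-labeled steroid i.v. via lateral tail vein. Vehicle was ethanol diluted in saline containing 1% Tween-80, giving 9% ethanol final. The blocking group received 60 µg unlabeled estradiol co-injected. Rats were killed under ether by axillary bleeding, and tissues were KCl-washed and gamma-counted. Data are %ID/g, mean ± SE, n=3–5.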

Rattus norvegicus [2] = assay: Biodistribution in kidney of immature female rat after 12 hour administration of 3 micro Ci (111 kBq) in the absence of 60 microg estradiol; format: ADME, organism-based; details: in vivo; how it was run: as §1
Rattus norvegicus [3] = assay: Biodistribution in kidney of immature female rat after 1 hr administration of 3 micro Ci (111 kBq) in the absence of 60 microg estradiol; format: ADME, organism-based; details: in vivo; how it was run: as §1
Rattus norvegicus [4] = assay: Biodistribution in liver of immature female rat after 3 hour administration of 3 micro Ci (111 kBq) in the absence of 60 microg estradiol; format: ADME, organism-based; details: in vivo; how it was run: as §1
Rattus norvegicus [5] = assay: Biodistribution in liver of immature female rat after 5 hour administration of 3 micro Ci (111 kBq) in the absence of 60 microg estradiol; format: ADME, organism-based; details: in vivo; how it was run: as §1
Rattus norvegicus [6] = assay: Biodistribution in lungs of immature female rat after 12 hour administration of 3 micro Ci (111 kBq) in the absence of 60 microg estradiol; format: ADME, organism-based, Lung; details: in vivo
How it was run: (§2)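 Immature female Long Evans rats (21–24 days, 45–70 g), three to five per group, given 125I-labeled steroid (3 μCi, 111 kBq) by lateral tail vein without anesthesia. Vehicle: ethanol diluted in saline with 1% Tween-80, final ethanol 9%, 0.22 μm filtered. +E2 groups received 60 μg unlabeled estradiol co-injected. Killed under ether at set times; tissues KCl-washed, blotted, weighed, gamma counted; %ID/g, mean with SE.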

Rattus norvegicus [7] = assay: Biodistribution in lungs of immature female rat after 1 hr administration of 3 micro Ci (111 kBq) in the presence of (+E2); format: ADME, organism-based, Lung; details: in vivo; how it was run: as §1
Rattus norvegicus [8] = assay: Biodistribution in lungs of immature female rat after 5 hour administration of 3 micro Ci (111 kBq) in the absence of 60 microg estradiol; format: ADME, organism-based, Lung; details: in vivo; how it was run: as §2
Rattus norvegicus [9] = assay: Biodistribution in fat of immature female rat after 12 hour administration of 3 micro Ci (111 kBq) in the absence of 60 microg estradiol; format: ADME, organism-based, Adipose tissue; details: in vivo; how it was run: as §1
Rattus norvegicus [10] = assay: Biodistribution in fat of immature female rat after 1 hr administration of 3 micro Ci (111 kBq) in the absence of 60 microg estradiol; format: ADME, organism-based, Adipose tissue; details: in vivo; how it was run: as §1
Rattus norvegicus [11] = assay: Biodistribution in fat of immature female rat after 1 hr administration of 3 micro Ci (111 kBq) in the presence of (+E2); format: ADME, organism-based, Adipose tissue; details: in vivo; how it was run: as §1
Rattus norvegicus [12] = assay: Biodistribution in fat of immature female rat after 3 hour administration of 3 micro Ci (111 kBq) in the absence of 60 microg estradiol; format: ADME, organism-based, Adipose tissue; details: in vivo; how it was run: as §1
Rattus norvegicus [13] = assay: Biodistribution in fat of immature female rat after 5 hour administration of 3 micro Ci (111 kBq) in the absence of 60 microg estradiol; format: ADME, organism-based, Adipose tissue; details: in vivo; how it was run: as §1
Rattus norvegicus [14] = assay: Biodistribution in muscle of immature female rat after 12 hour administration of 3 micro Ci (111 kBq) in the absence of 60 microg estradiol; format: ADME, organism-based, Muscle tissue; details: in vivo; how it was run: as §2
Rattus norvegicus [15] = assay: Biodistribution in muscle of immature female rat after 5 hour administration of 3 micro Ci (111 kBq) in the absence of 60 microg estradiol; format: ADME, organism-based, Muscle tissue; details: in vivo; how it was run: as §2
Rattus norvegicus [16] = assay: Biodistribution in spleen of immature female rat after 12 hour administration of 3 micro Ci (111 kBq) in the absence of 60 microg estradiol; format: ADME, organism-based; details: in vivo; how it was run: as §2
Rattus norvegicus [17] = assay: Biodistribution in spleen of immature female rat after 1 hr administration of 3 micro Ci (111 kBq) in the presence of (+E2); format: ADME, organism-based; details: in vivo; how it was run: as §2
Rattus norvegicus [18] = assay: Biodistribution in spleen of immature female rat after 3 hour administration of 3 micro Ci (111 kBq) in the absence of 60 microg estradiol; format: ADME, organism-based; details: in vivo; how it was run: as §2
Rattus norvegicus [19] = assay: Biodistribution in blood of immature female rat after 5 hour administration of 3 micro Ci (111 kBq) in the absence of 60 microg estradiol; format: ADME, organism-based; details: in vivo; how it was run: as §1
Rattus norvegicus [20] = assay: Biodistribution in kidney of immature female rat after 5 hour administration of 3 micro Ci (111 kBq) in the absence of 60 microg estradiol; format: ADME, organism-based; details: in vivo; how it was run: as §1
Rattus norvegicus [21] = assay: Biodistribution in uterus / spleen, muscle, lungs of immature female rat after 12 hour administration of 3 micro Ci (111 kBq) in the absence of 60 microg estradiol; format: ADME, organism-based; details: in vivo
How it was run: (§3)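 Immature female Long Evans rats (21–24 days, 45–70 g), 3–5 per group, unanesthetized in retention cages, given 3 μCi (111 kBq) 125I-labeled steroid by lateral tail vein. Vehicle: ethanol diluted with saline containing 1% Tween-80, final ethanol 9%. +E2 group co-injected 60 μg unlabeled estradiol (1 h only). Killed under ether; tissues KCl-washed, weighed, gamma-counted. Output: %ID/g (mean, SE) and uterus to blood or nontarget (muscle, spleen, lungs) ratios.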

Rattus norvegicus [22] = assay: Biodistribution in uterus / spleen, muscle, lungs of immature female rat after 1 hr administration of 3 micro Ci (111 kBq) in the absence of 60 microg estradiol; format: ADME, organism-based; details: in vivo
How it was run: (§4)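 Same in vivo procedure: immature female Long Evans rats (21–24 days), three to five per group, 3 μCi (111 kBq) tracer i.v. via tail vein in 9% ethanol/saline/1% Tween-80, ± 60 μg estradiol co-injected at 1 h. Uterus %ID/g (gamma counting) divided by blood, or by nontarget organ (muscle, spleen, lungs), %ID/g to give ratios.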

Rattus norvegicus [23] = assay: Biodistribution in uterus of immature female rat after 1 hr administration of 3 micro Ci (111 kBq) in the absence of 60 microg estradiol; format: ADME, organism-based; details: in vivo; how it was run: as §3
Rattus norvegicus [24] = assay: Biodistribution in uterus of immature female rat after 3 hour administration of 3 micro Ci (111 kBq) in the absence of 60 microg estradiol; format: ADME, organism-based; details: in vivo; how it was run: as §3
Rattus norvegicus [25] = assay: Biodistribution in thyroid of immature female rat after 5 hour administration of 3 micro Ci (111 kBq) in the absence of 60 microg estradiol; format: ADME, organism-based, Thyroid gland; details: in vivo; how it was run: as §2
Rattus norvegicus [26] = assay: Biodistribution in uterus / blood of immature female rat after 1 hr administration of 3 micro Ci (111 kBq) in the absence of 60 microg estradiol; format: ADME, organism-based; details: in vivo; how it was run: as §4
Rattus norvegicus [27] = assay: Biodistribution in uterus / blood of immature female rat after 1 hr administration of 3 micro Ci (111 kBq) in the presence of (+E2); format: ADME, organism-based; details: in vivo; how it was run: as §4
Rattus norvegicus [28] = assay: Biodistribution in uterus / blood of immature female rat after 3 hour administration of 3 micro Ci (111 kBq) in the absence of 60 microg estradiol; format: ADME, organism-based; details: in vivo; how it was run: as §4
Rattus norvegicus [29] = assay: Biodistribution in uterus / blood of immature female rat after 5 hour administration of 3 micro Ci (111 kBq) in the absence of 60 microg estradiol; format: ADME, organism-based; details: in vivo; how it was run: as §4
[30] = target: Estrogen receptor (Mus musculus) (UniProt O08537+P19785); assay: Relative binding affinity (RBA) against murine cytoplasmic estrogen receptor incubated at 0-4 degree Celsius for 18 hours; format: protein assay
How it was run: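 Competitive binding on murine uterine cytoplasmic extract with 20 nM [3H]estradiol and competitor steroids at 2 nM–20 μM, incubated 18 h at 0–4 °C. RBA = 100 × ratio of […] concentration giving 50% competition for specific binding. Mean of three experiments with SD.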

Estrogen receptor (Mus musculus), sequence (O08537 whole entry, looked up): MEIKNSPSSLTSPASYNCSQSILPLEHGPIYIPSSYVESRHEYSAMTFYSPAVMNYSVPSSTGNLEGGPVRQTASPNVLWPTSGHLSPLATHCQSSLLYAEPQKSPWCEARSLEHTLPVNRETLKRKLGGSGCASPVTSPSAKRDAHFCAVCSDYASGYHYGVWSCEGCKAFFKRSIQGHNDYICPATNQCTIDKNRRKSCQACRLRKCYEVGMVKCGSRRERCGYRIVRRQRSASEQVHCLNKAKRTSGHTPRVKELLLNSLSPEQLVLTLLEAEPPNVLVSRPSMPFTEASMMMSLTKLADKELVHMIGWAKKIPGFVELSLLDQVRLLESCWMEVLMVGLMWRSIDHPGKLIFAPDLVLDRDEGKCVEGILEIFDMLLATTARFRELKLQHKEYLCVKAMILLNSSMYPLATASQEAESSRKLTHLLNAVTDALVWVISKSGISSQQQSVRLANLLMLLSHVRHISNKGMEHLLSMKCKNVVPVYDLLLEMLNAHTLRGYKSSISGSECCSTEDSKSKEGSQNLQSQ
Estrogen receptor (Mus musculus), sequence (P19785 whole entry, looked up): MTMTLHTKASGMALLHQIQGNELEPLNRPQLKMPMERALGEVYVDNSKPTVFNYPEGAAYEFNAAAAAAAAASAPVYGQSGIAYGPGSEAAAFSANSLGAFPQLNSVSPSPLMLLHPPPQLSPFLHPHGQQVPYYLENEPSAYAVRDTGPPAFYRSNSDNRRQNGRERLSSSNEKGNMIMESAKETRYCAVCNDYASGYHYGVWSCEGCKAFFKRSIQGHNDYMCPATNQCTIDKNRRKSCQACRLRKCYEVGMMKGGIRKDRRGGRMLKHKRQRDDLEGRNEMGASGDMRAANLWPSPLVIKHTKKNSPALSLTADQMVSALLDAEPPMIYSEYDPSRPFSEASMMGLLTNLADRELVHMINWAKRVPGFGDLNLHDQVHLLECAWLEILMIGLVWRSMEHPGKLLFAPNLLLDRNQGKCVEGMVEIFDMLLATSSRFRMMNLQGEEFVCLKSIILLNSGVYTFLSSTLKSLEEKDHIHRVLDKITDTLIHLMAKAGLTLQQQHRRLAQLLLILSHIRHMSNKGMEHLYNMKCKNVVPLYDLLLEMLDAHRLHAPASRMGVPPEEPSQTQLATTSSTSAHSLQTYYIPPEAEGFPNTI

Row | Compound | ID/g (Rattus norvegicus [1]) [%] | ID/g (Rattus norvegicus [2]) [%] | ID/g (Rattus norvegicus [3]) [%] | ID/g (Rattus norvegicus [4]) [%] | ID/g (Rattus norvegicus [5]) [%] | ID/g (Rattus norvegicus [6]) [%] | ID/g (Rattus norvegicus [7]) [%] | ID/g (Rattus norvegicus [8]) [%] | ID/g (Rattus norvegicus [9]) [%] | ID/g (Rattus norvegicus [10]) [%] | ID/g (Rattus norvegicus [11]) [%] | ID/g (Rattus norvegicus [12]) [%] | ID/g (Rattus norvegicus [13]) [%] | ID/g (Rattus norvegicus [14]) [%] | ID/g (Rattus norvegicus [15]) [%] | ID/g (Rattus norvegicus [16]) [%] | ID/g (Rattus norvegicus [17]) [%] | ID/g (Rattus norvegicus [18]) [%] | ID/g (Rattus norvegicus [19]) [%] | ID/g (Rattus norvegicus [20]) [%] | further results
1 | CO[C@H]1C[C@@]2(C)[C@@H](CC[C@@]2(O)/C=C\I)[C@@H]2CCc3c(ccc(O)c3F)[C@H]21 | 2.77 | 1.23 | 1.64 | 1.21 | 1.42 | 0.37 | 0.95 | 0.51 | 0.47 | 1.43 | 1.82 | 1.13 | 0.75 | 0.27 | 0.4 | 0.7 | 1.28 | 0.72 | 0.51 | 1.08 | uterus to nontarget tissue ratio (Rattus norvegicus [21]): 19.35%; uterus-to-nontarget tissue uptake ratio (Rattus norvegicus [22]): 7.3%; ID/g (Rattus norvegicus [23]): 6.87%; ID/g (Rattus norvegicus [24]): 7.48%; ID/g (Rattus norvegicus [25]): 2369%; uterus-to-blood ratio of %ID/g (Rattus norvegicus [26]): 10.55%; uterus/blood %ID/g ratio (Rattus norvegicus [27]): 1.3%; uterus to blood %ID/g ratio (unitless) (Rattus norvegicus [28]): 13.35%; uterus to blood ratio (Rattus norvegicus [29]): 20.08%; RBA [30]: 37.9
2 | C[C@@H]1Cc2cc(O)c(F)cc2[C@H]2CC[C@@]3(C)[C@@H](CC[C@@]3(O)/C=C/I)[C@H]12 | 2.28 | 0.15 | 0.63 | 1.53 | 1.38 | 0.12 | 0.53 | 0.22 | 0.92 | 1.5 | 1.48 | 1.36 | 1.28 | 0.17 | 0.21 | 0.12 | 0.45 | 0.43 | 0.17 | 0.26 | uterus to nontarget tissue ratio (Rattus norvegicus [21]): 2.55%; uterus-to-nontarget tissue uptake ratio (Rattus norvegicus [22]): 3.3%; ID/g (Rattus norvegicus [23]): 1.03%; ID/g (Rattus norvegicus [24]): 0.85%; ID/g (Rattus norvegicus [25]): 203%; uterus-to-blood ratio of %ID/g (Rattus norvegicus [26]): 4.49%; uterus/blood %ID/g ratio (Rattus norvegicus [27]): 1.34%; uterus to blood %ID/g ratio (unitless) (Rattus norvegicus [28]): 4.11%; uterus to blood ratio (Rattus norvegicus [29]): 3.69%; RBA [30]: 12.1
